Source: ChEMBL document CHEMBL2086252, “Syntheses and evaluation of anticonvulsant activity of novel branched alkyl carbamates” (J Med Chem, 2012)
Calls of active or inactive are those of the source. The rule behind the calls is not given here.

What was measured:
[1] = Neurotoxicity in po dosed Sprague-Dawley albino rat assessed as minimal motor impairment by rotarod test; assay type: toxicity, organism-based; conditions: in vivo
How it was run: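 Rats dosed orally; 4 rats per time point after dosing. Neurotoxicity was scored as motor impairment or sedation and reported as number of animals affected over number tested.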

[2] = system: Mus musculus; assay: Anticonvulsant activity in albino CF1 mouse assessed as protection against subcutaneous metrazol-induced seizures at 30 mg/kg, ip after 0.5 hrs; assay type: functional, organism-based; design: dose 30 mg/kg
How it was run: (§1)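 Mice dosed ip at 30, 100 or 300 mg/kg, then tested 0.5 h and 4 h after administration in the MES or scMet test. Protection was recorded as animals protected over animals tested. Neurotoxicity was recorded as motor impairment or sedation, as animals affected over animals tested.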

[3] = system: Mus musculus; assay: Anticonvulsant activity in albino CF1 mouse assessed as protection against subcutaneous metrazol-induced seizures at 100 mg/kg, ip after 0.5 hrs; assay type: functional, organism-based; design: dose 100 mg/kg; how it was run: as §1
[4] = system: Mus musculus; assay: Anticonvulsant activity in albino CF1 mouse assessed as protection against subcutaneous metrazol-induced seizures at 300 mg/kg, ip after 0.5 hrs; assay type: functional, organism-based; design: dose 300 mg/kg; how it was run: as §1
[5] = system: Mus musculus; assay: Anticonvulsant activity in albino CF1 mouse assessed as protection against subcutaneous metrazol-induced seizures at 30 mg/kg, ip after 4 hrs; assay type: functional, organism-based; design: dose 30 mg/kg; how it was run: as §1
[6] = system: Mus musculus; assay: Anticonvulsant activity in albino CF1 mouse assessed as protection against subcutaneous metrazol-induced seizures at 100 mg/kg, ip after 4 hrs; assay type: functional, organism-based; design: dose 100 mg/kg; how it was run: as §1
[7] = system: Mus musculus; assay: Anticonvulsant activity in albino CF1 mouse assessed as protection against subcutaneous metrazol-induced seizures at 300 mg/kg, ip after 4 hrs; assay type: functional, organism-based; design: dose 300 mg/kg; how it was run: as §1
[8] = system: Mus musculus; assay: Anticonvulsant activity in albino CF1 mouse assessed as protection against maximal electroshock-induced seizures at 30 mg/kg, ip after 0.5 hrs; assay type: functional, organism-based; design: dose 30 mg/kg; how it was run: as §1
[9] = system: Mus musculus; assay: Anticonvulsant activity in albino CF1 mouse assessed as protection against maximal electroshock-induced seizures at 100 mg/kg, ip after 0.5 hrs; assay type: functional, organism-based; design: dose 100 mg/kg; how it was run: as §1
[10] = system: Mus musculus; assay: Anticonvulsant activity in albino CF1 mouse assessed as protection against maximal electroshock-induced seizures at 300 mg/kg, ip after 0.5 hrs; assay type: functional, organism-based; design: dose 300 mg/kg; how it was run: as §1
[11] = system: Mus musculus; assay: Anticonvulsant activity in albino CF1 mouse assessed as protection against maximal electroshock-induced seizures at 30 mg/kg, ip after 4 hrs; assay type: functional, organism-based; design: dose 30 mg/kg; how it was run: as §1
[12] = system: Mus musculus; assay: Anticonvulsant activity in albino CF1 mouse assessed as protection against maximal electroshock-induced seizures at 100 mg/kg, ip after 4 hrs; assay type: functional, organism-based; design: dose 100 mg/kg; how it was run: as §1
[13] = system: Mus musculus; assay: Anticonvulsant activity in albino CF1 mouse assessed as protection against maximal electroshock-induced seizures at 300 mg/kg, ip after 4 hrs; assay type: functional, organism-based; design: dose 300 mg/kg; how it was run: as §1
[14] = system: Mus musculus; assay: Neurotoxicity in albino CF1 mouse assessed as minimal motor impairment at 30 mg/kg, ip after 0.5 hrs by rotarod test; assay type: toxicity, organism-based; design: dose 30 mg/kg, route intraperitoneal; conditions: in vivo; how it was run: as §1
[15] = system: Mus musculus; assay: Neurotoxicity in albino CF1 mouse assessed as minimal motor impairment at 300 mg/kg, ip after 0.5 hrs by rotarod test; assay type: toxicity, organism-based; design: dose 300 mg/kg, route intraperitoneal; conditions: in vivo; how it was run: as §1
[16] = system: Mus musculus; assay: Neurotoxicity in albino CF1 mouse assessed as minimal motor impairment at 30 mg/kg, ip after 4 hrs by rotarod test; assay type: toxicity, organism-based; design: dose 30 mg/kg, route intraperitoneal; conditions: in vivo; how it was run: as §1
[17] = system: Mus musculus; assay: Neurotoxicity in albino CF1 mouse assessed as minimal motor impairment at 100 mg/kg, ip after 4 hrs by rotarod test; assay type: toxicity, organism-based; design: dose 100 mg/kg, route intraperitoneal; conditions: in vivo; how it was run: as §1
[18] = system: Mus musculus; assay: Neurotoxicity in albino CF1 mouse assessed as minimal motor impairment at 300 mg/kg, ip after 4 hrs by rotarod test; assay type: toxicity, organism-based; design: dose 300 mg/kg, route intraperitoneal; conditions: in vivo; how it was run: as §1
[19] = system: Rattus norvegicus; assay: Anticonvulsant activity in Sprague-Dawley albino rat assessed as protection against maximal electroshock-induced seizures at 30 mg/kg, po after 15 mins; assay type: functional, organism-based; design: dose 30 mg/kg
How it was run: (§2)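 Rats dosed orally. Anti-MES protection was scored as animals protected over animals tested at each time after dosing. Neurotoxicity was scored as motor impairment or sedation, as animals affected over animals tested.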

[20] = system: Rattus norvegicus; assay: Anticonvulsant activity in Sprague-Dawley albino rat assessed as protection against maximal electroshock-induced seizures at 30 mg/kg, po after 30 mins; assay type: functional, organism-based; design: dose 30 mg/kg; how it was run: as §2
[21] = system: Rattus norvegicus; assay: Anticonvulsant activity in Sprague-Dawley albino rat assessed as protection against maximal electroshock-induced seizures at 30 mg/kg, po after 1 hr; assay type: functional, organism-based; design: dose 30 mg/kg; how it was run: as §2
[22] = system: Rattus norvegicus; assay: Anticonvulsant activity in Sprague-Dawley albino rat assessed as protection against maximal electroshock-induced seizures at 30 mg/kg, po after 2 hrs; assay type: functional, organism-based; design: dose 30 mg/kg; how it was run: as §2
[23] = system: Rattus norvegicus; assay: Anticonvulsant activity in Sprague-Dawley albino rat assessed as protection against maximal electroshock-induced seizures at 30 mg/kg, po after 4 hrs; assay type: functional, organism-based; design: dose 30 mg/kg; how it was run: as §2
[24] = system: Rattus norvegicus; assay: Anticonvulsant activity in Sprague-Dawley albino rat assessed as protection against maximal electroshock-induced seizures at 100 mg/kg, po after 30 mins; assay type: functional, organism-based; design: dose 100 mg/kg; how it was run: as §2
[25] = system: Rattus norvegicus; assay: Anticonvulsant activity in Sprague-Dawley albino rat assessed as protection against maximal electroshock-induced seizures at 100 mg/kg, po after 4 hrs; assay type: functional, organism-based; design: dose 100 mg/kg; how it was run: as §2
[26] = system: Rattus norvegicus; assay: Neurotoxicity in Sprague-Dawley albino rat assessed as minimal motor impairment at 30 mg/kg, po by rotarod test; assay type: toxicity, organism-based; design: dose 30 mg/kg, route oral; conditions: in vivo; how it was run: as §2
[27] = system: Rattus norvegicus; assay: Neurotoxicity in Sprague-Dawley albino rat assessed as minimal motor impairment at 100 mg/kg, po by rotarod test; assay type: toxicity, organism-based; design: dose 100 mg/kg, route oral; conditions: in vivo; how it was run: as §2
[28] = system: Rattus norvegicus; assay: Anticonvulsant activity in po dosed Sprague-Dawley albino rat assessed as protection against maximal electroshock-induced seizures; assay type: functional
How it was run: (§3)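 Quantitative testing: rats dosed orally or ip in MES and scMet tests, and mice dosed ip, including the 6 Hz (32 mA) psychomotor seizure test. ED50 and TD50 were reported in mg/kg with ranges in parentheses. Protective index was calculated as TD50/ED50.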

[29] = system: Rattus norvegicus; assay: Protective index, ratio of TD50 for po dosed Sprague-Dawley albino rat by rotarod test to ED50 for po dosed Sprague-Dawley albino rat by maximal electroshock seizures test; assay type: functional
How it was run: (§4)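 Protective index calculated as TD50/ED50, with TD50 and ED50 taken from the same species and dosing route.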

[30] = system: Rattus norvegicus; assay: Anticonvulsant activity in po dosed Sprague-Dawley albino rat assessed as protection against subcutaneous metrazol-induced seizures; assay type: functional; how it was run: as §3
[31] = system: Rattus norvegicus; assay: Protective index, ratio of TD50 for po dosed Sprague-Dawley albino rat by rotarod test to ED50 for po dosed Sprague-Dawley albino rat by subcutaneous metrazol seizures test; assay type: functional; how it was run: as §4
[32] = system: Rattus norvegicus; assay: Neurotoxicity in pilocarpine-induced status epilepticus Sprague-Dawley albino rat model assessed as minimal motor impairment at 300 mg/kg, ip after 0.25 hr by rotarod test; assay type: toxicity, organism-based; design: dose 300 mg/kg, route intraperitoneal; conditions: in vivo
How it was run: (§5)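 Rat pilocarpine status epilepticus model: test carbamate given at 0 or 30 min after the first observed Racine stage 3 motor seizure, which marks SE onset. Neurotoxicity was scored within the same model.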

[33] = system: Rattus norvegicus; assay: Neurotoxicity in pilocarpine-induced status epilepticus Sprague-Dawley albino rat model assessed as minimal motor impairment at 100 mg/kg, ip after 0.5 hrs by rotarod test; assay type: toxicity, organism-based; design: dose 100 mg/kg, route intraperitoneal; conditions: in vivo
[34] = system: Rattus norvegicus; assay: Neurotoxicity in pilocarpine-induced status epilepticus Sprague-Dawley albino rat model assessed as minimal motor impairment at 300 mg/kg, ip after 0.5 hrs by rotarod test; assay type: toxicity, organism-based; design: dose 300 mg/kg, route intraperitoneal; conditions: in vivo; how it was run: as §5
[35] = system: Rattus norvegicus; assay: Neurotoxicity in pilocarpine-induced status epilepticus Sprague-Dawley albino rat model assessed as minimal motor impairment at 100 mg/kg, ip after 1 hr by rotarod test; assay type: toxicity, organism-based; design: dose 100 mg/kg, route intraperitoneal; conditions: in vivo
[36] = system: Rattus norvegicus; assay: Neurotoxicity in pilocarpine-induced status epilepticus Sprague-Dawley albino rat model assessed as minimal motor impairment at 300 mg/kg, ip after 1 hr by rotarod test; assay type: toxicity, organism-based; design: dose 300 mg/kg, route intraperitoneal; conditions: in vivo; how it was run: as §5
[37] = system: Rattus norvegicus; assay: Neurotoxicity in pilocarpine-induced status epilepticus Sprague-Dawley albino rat model assessed as minimal motor impairment at 100 mg/kg, ip after 2 hrs by rotarod test; assay type: toxicity, organism-based; design: dose 100 mg/kg, route intraperitoneal; conditions: in vivo
[38] = system: Rattus norvegicus; assay: Neurotoxicity in pilocarpine-induced status epilepticus Sprague-Dawley albino rat model assessed as minimal motor impairment at 300 mg/kg, ip after 2 hrs by rotarod test; assay type: toxicity, organism-based; design: dose 300 mg/kg, route intraperitoneal; conditions: in vivo; how it was run: as §5
[39] = system: Rattus norvegicus; assay: Neurotoxicity in pilocarpine-induced status epilepticus Sprague-Dawley albino rat model assessed as minimal motor impairment at 100 mg/kg, ip after 4 hrs by rotarod test; assay type: toxicity, organism-based; design: dose 100 mg/kg, route intraperitoneal; conditions: in vivo
[40] = system: Rattus norvegicus; assay: Neurotoxicity in pilocarpine-induced status epilepticus Sprague-Dawley albino rat model assessed as minimal motor impairment at 300 mg/kg, ip after 4 hrs by rotarod test; assay type: toxicity, organism-based; design: dose 300 mg/kg, route intraperitoneal; conditions: in vivo; how it was run: as §5

In the case of `CCCC(CCC)COC(N)=O`, the TD50 [1] is reported as greater than 500 mg/kg, the Activity [2] is reported as “inactive” and the Activity [3] is reported as “inactive”. The Activity [4] was “Active”, the Activity [5] was “inactive” and the Activity [6] was “inactive”. For the same compound, the Activity [7] was “Active”, the Activity [8] was “inactive” and the Activity [9] was “Active”. The Activity [10] was “Active”, the Activity [11] was “inactive” and the Activity [12] was “inactive”. For the same compound, the Activity [13] was “Active”, the Activity [14] was “Non-toxic” and the Activity [15] was “Toxic”. The Activity [16] was “Non-toxic”, the Activity [17] was “Non-toxic” and the Activity [18] was “Toxic”. For the same compound, the Activity [19] was “inactive”, the Activity [20] was “inactive” and the Activity [21] was “inactive”. For the same compound, the Activity [22] was “inactive”, the Activity [23] was “inactive” and the Activity [24] was “Active”. The Activity [25] was “inactive”, the Activity [26] was “Non-toxic” and the Activity [27] was “Non-toxic”. The ED50 [28] was 35 mg/kg, the “Ratio TD50/ED50” value [29] was greater than 14 and the ED50 [30] was greater than 125 mg/kg. The “Ratio TD50/ED50” value [31] was greater than 4, the Activity [32] was “Toxic” and the Activity [33] was “Non-toxic”. The Activity [34] was “Toxic”, the Activity [35] was “Non-toxic” and the Activity [36] was “Toxic”. For the same compound, the Activity [37] was “Non-toxic”, the Activity [38] was “Toxic” and the Activity [39] was “Non-toxic”. For the same compound, the Activity [40] was “Toxic”.
